# Measured values: ChEMBL document CHEMBL1142995, “Probing the pharmacophore of ginkgolides as glycine receptor antagonists” (J Med Chem, 2007)
# Columns and labels:
# Assay type in all cases: cell-based
# [1] = target: T1, Glycine receptor subunit alpha-1 (Homo sapiens, UniProt P23415); test: Activity at human alpha-1GlyR expressed in HEK293 cells by FMP assay
# T1 sequence (P23415 whole entry): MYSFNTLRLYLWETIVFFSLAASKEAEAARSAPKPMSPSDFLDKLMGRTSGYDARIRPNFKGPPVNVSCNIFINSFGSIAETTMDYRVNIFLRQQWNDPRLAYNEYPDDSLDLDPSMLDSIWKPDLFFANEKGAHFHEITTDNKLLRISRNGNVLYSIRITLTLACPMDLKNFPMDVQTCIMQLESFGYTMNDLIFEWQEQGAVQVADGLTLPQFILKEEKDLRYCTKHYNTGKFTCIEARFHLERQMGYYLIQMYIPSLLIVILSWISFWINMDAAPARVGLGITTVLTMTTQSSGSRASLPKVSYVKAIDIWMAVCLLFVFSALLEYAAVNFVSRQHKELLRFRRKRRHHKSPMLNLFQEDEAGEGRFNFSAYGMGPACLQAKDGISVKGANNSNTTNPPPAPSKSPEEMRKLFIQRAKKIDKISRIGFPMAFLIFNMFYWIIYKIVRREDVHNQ
# How it was run: (§1)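 Stable HEK293 lines (α1: G418; α1β: G418 + hygromycin B; α2: hygromycin B) plated on poly-D-lysine 16-24 h. Loaded with FMP dye in HBSS/20 mM HEPES pH 7.4, antagonist present, 30 min at 37 °C. Fluorescence ex 530/em 560 nm read up to 1 min after glycine: 200 µM (α1, α1β) or 500 µM (α2). Duplicates, ≥3 experiments; IC50 from maximal responses.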
# [2] = target: T1, Glycine receptor subunit alpha-1; test: Activity at human alpha-1-beta-GlyR expressed in HEK293 cells by FMP assay; how it was run: as §1
# [3] = target: T2, Glycine receptor subunit alpha-2 (Homo sapiens, UniProt P23416); test: Activity at human alpha-2GlyR expressed in HEK293 cells by FMP assay; how it was run: as §1
# T2 sequence (P23416 whole entry): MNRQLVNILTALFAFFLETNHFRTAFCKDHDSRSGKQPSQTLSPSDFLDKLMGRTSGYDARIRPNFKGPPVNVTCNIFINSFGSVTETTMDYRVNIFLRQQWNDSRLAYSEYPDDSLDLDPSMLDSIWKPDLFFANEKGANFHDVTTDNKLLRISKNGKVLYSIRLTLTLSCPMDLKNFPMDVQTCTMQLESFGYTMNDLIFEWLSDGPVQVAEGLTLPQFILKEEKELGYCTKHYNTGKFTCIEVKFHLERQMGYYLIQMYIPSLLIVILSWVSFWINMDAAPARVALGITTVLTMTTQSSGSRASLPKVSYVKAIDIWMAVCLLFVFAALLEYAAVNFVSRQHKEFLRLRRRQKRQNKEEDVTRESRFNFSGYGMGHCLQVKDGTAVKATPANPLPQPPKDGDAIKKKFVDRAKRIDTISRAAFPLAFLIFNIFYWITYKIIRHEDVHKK
# [4] = target: T1, Glycine receptor subunit alpha-1; test: Activity at human alpha-1GlyR expressed in HEK293 cells assessed as inhibition of 300 uM glycine-induced current by whole-cell patch clamp experiment
# [5] = target: T1, Glycine receptor subunit alpha-1; test: Activity at human alpha-1GlyR expressed in HEK293 cells assessed as inhibition of 30 uM glycine-induced current by whole-cell patch clamp experiment
# How it was run: (§2)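 α1 GlyR-HEK293 cells, whole-cell patch clamp. Antagonist co-applied with 30 or 3000 µM glycine by gravity perfusion. Peak current normalised to that glycine concentration alone and fitted to Hill equation for IC50 and slope. Mean with 95% CI, 5 cells per glycine concentration.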
# [6] = target: T1, Glycine receptor subunit alpha-1; test: Activity at human alpha1GlyR expressed in HEK293 cells assessed as inhibition of 3000 uM glycine-induced current by whole-cell patch clamp experiment; how it was run: as §2
SMILES,IC50 [1] [µM],IC50 [2] [µM],IC50 [3] [µM],IC50 [4] [µM],IC50 [5] [µM],IC50 [6] [µM]
C[C@@H]1C(=O)O[C@H]2C[C@@]34O[C@@H]5OC(=O)[C@H](O)[C@@]56[C@H](C(C)(C)C)[C@H](O)C(OC3=O)[C@]64[C@]21O (stereo not given in full) [GINKGOLIDE J],7.1,4.2,12,6.4,,
C[C@@H]1C(=O)O[C@H]2[C@H](O)[C@]34[C@@H]5OC(=O)[C@]3(O[C@@H]3OC(=O)[C@H](O)[C@@]34[C@H](C(C)(C)C)[C@H]5O)[C@@]12O [GINKGOLIDE C],4.7,2.4,8.2,1.7,2.4,5.9
C[C@@H]1C(=O)O[C@H]2[C@H](O)[C@@]34[C@H]5C[C@@H](C(C)(C)C)[C@]36[C@@H](OC(=O)[C@@H]6O)O[C@@]4(C(=O)O5)[C@@]12O [GINKOLIDE B],2.9,2.1,3.7,1.7,,
C[C@@H]1C(=O)O[C@@H]2[C@H]1[C@@]13OC4OC(=O)[C@H](O)C45[C@H](C(C)(C)C)[C@@H](O)C(OC1=O)[C@]53[C@H]2O (stereo not given in full) [GINKGOLIDE M],0.78,0.56,1.3,0.65,,
CC(=O)O[C@@H]1C2OC(=O)[C@]34OC5OC(=O)[C@H](O)C5([C@@H]1C(C)(C)C)[C@@]23[C@@H](O)[C@@H]1OC(=O)[C@@H](C)[C@@]14O (stereo not given in full),> 100,> 100,> 100,,,
C[C@@H]1C(=O)O[C@H]2[C@H](O)[C@]34C5OC(=O)[C@@]3(OC3OC(=O)[C@H](O)C34[C@H](C(C)(C)C)C5=O)[C@@]12O (stereo not given in full),> 100,> 100,> 100,,,
COCO[C@H]1C(=O)O[C@H]2O[C@@]34OC(=O)[C@@H]5C[C@@H](C(C)(C)C)[C@@]21[C@]53C[C@@H]1OC(=O)[C@@H](C)[C@@]14O [10-METHOXYMETHYLOXY-GINKGOLIDE A],> 100,> 100,> 100,,,
C[C@@H]1C(=O)O[C@H]2C[C@@]34C5C[C@@H](C(C)(C)C)C3C(=O)O[C@]4(C(=O)O5)[C@]21O (stereo not given in full),> 100,> 100,> 100,,,
C[C@@H]1CO[C@H]2C[C@@]34C5C[C@@H](C(C)(C)C)C36C(OC[C@@H]6O)O[C@]4(C(=O)O5)[C@@]12O (stereo not given in full),> 100,> 100,> 100,,,
"CC1=C2[C@H](C[C@]34[C@H]5C[C@@H](C(C)(C)C)[C@]36[C@@H](OC(=O)[C@@H]6O)O[C@]24OC5=O)OC1=O [3,14-DIDEHYDROGINKGOLIDE A]",6.2,3.1,9.5,,,
COC1C[C@@]23C4C[C@@H](C(C)(C)C)C25C(OC(=O)[C@@H]5OC)O[C@@]3(C(=O)O1)C(=O)O4 (stereo not given in full),> 100,> 100,> 100,,,
COC1C[C@]23C4C[C@@H](C(C)(C)C)C25C(OC(=O)[C@@H]5OC(C)=O)O[C@@]3(C(=O)O1)C(=O)O4 (stereo not given in full),> 100,> 100,> 100,,,
C[C@@H]1C(=O)O[C@H]2C[C@@]34[C@H]5C[C@@H](C(C)(C)C)[C@]36[C@@H](OC(=O)[C@@H]6O)O[C@@]4(C(=O)O5)[C@]21O [GINKGOLIDE A],1.9,0.69,2.1,3.8,,
C[C@@H]1C(=O)O[C@H]2[C@H](O)[C@]34C5OC(=O)[C@@]3(OC3OC(=O)[C@H](O)C34[C@H](C(C)(C)C)[C@@H]5O)[C@@]12O (stereo not given in full),> 100,> 100,> 100,,,
C[C@@H]1C(=O)O[C@H]2[C@H](O)[C@]34[C@@H]5C(=O)O[C@@]3(O[C@@H]3OC(=O)[C@H](O)[C@@]34[C@H](C(C)(C)C)[C@@H]5N=[N+]=[N-])[C@@]12O,17,7.4,29,,,
CC(=O)O[C@H]1C(=O)OC2O[C@@]34C(=O)OC5C[C@@H](C(C)(C)C)C21[C@@]53C[C@@H]1OC(=O)[C@H](C)[C@@H]14 (stereo not given in full),> 100,> 100,> 100,,,
